GPR7 antag: antagonists of human GPR7 (neuropeptides B/W receptor 1); inhibition, % at 4.4 µM; P48145; GPR7-expressing cells, fluorescence antagonist assay; actives 1.1% (n = 290,000); in the data active means inhibition above about 16%, passing the limit was not always enough;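 further: cells stimulated with the agonist NPW; 0% = agonist with vehicle and 100% = vehicle without agonist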
OX1R antag-1: antagonists of human orexin 1 receptor; O43613; CHO/OX1R cells, Fluo-8 calcium fluorescence, orexin A; inhibition, % at 5 µM; actives 0.43% (n = 330,000);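 active means inhibition above its plate's threshold, mean inhibition of all tested compounds on the plate plus 3 SD, cut at about 37% in these data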;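 further: 0% = orexin A challenge wells and 100% = SB-334867-A antagonist wells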
Target sequence (O43613 whole entry, looked up): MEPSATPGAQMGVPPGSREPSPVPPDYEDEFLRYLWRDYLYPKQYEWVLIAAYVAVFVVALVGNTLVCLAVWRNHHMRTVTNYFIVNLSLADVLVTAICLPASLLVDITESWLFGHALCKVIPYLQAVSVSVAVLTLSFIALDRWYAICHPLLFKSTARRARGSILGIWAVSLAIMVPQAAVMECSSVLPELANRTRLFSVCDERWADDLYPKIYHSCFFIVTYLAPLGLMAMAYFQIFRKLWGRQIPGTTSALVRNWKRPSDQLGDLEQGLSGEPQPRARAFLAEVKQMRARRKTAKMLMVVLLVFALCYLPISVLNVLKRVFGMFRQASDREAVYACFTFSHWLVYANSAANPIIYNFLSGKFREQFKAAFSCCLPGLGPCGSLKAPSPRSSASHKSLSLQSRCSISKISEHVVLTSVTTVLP
OX1R antag-2: OX1R (human) antagonism. O43613. OX1R-expressing cells, FRET antagonist read-out. inhibition, % at 6.6 µM. actives 1.8% (n = 330,000). AID 485270; in the data active means inhibition mostly above about 38%, no sharp cut-off; inactive means mostly below about 40%;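 further: 0% = agonist challenge alone and 100% = reference antagonist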
TRPML3 agonist: agonists of human TRPML3 channel; activation, % at 3 µM; actives 0.29% (n = 220,000); Q8TDD5; HEK293 TRPML3-YFP, Fluo-8 calcium fluorescence; 100% = the carbachol control signal;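 active means activation above its plate's cutoff, the mean activation of the plate's test wells plus 3 SD, cut at about 12% in these data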;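 further: 0% = DMSO only wells and 100% = carbachol wells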
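Test system: HEK293 cells stably carrying human TRPML3-YFP; Doses: single dose, 3 µM final nominal compound, 0.3% DMSO final; Schedule: dye loading 1 h 37 °C then 30 min ambient, 125 s read; Technique: Fluo-8 calcium fluorescence; Benchmarks: high control carbachol 87 µM, low control DMSO.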
CHO parental Ca: counter-screen for OX1R antagonists: effect in parental CHO cells; parental CHO-K1, ATP-induced calcium, Fluo-8 fluorescence; inhibition, % at 5.6 µM; actives 0.63% (n = 330,000); AID 463079;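 active means inhibition above that plate's mean sample inhibition plus 3 SD, cut at about 26% in these data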;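 further: 0% = ATP-challenged DMSO wells and 100% = DMSO wells without ATP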
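test system = CHO parental line | reagent = ATP stimulus | measured by = intracellular calcium via Fluo-8 no-wash fluorescent dye | control set = ATP and no-ATP DMSO wells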
TRPN1 ag: agonists of zebrafish TRPN1 channel | HEK293 zebrafish TRPN1-YFP, Fluo-8 calcium fluorescence; 100% = response to 87 µM carbachol | activation, % at 3 µM | actives 0.18% (n = 220,000) | AID 1424;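 active means activation above its plate's cutoff, the mean activation of test wells on that plate plus 3 SD, cut at about 19% in these data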;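 further: 0% = DMSO alone and 100% = 87 µM carbachol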
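Material – zebrafish TRPN1-YFP in HEK293 cells · Doses – 3 µM single point · Schedule – dye 1 h 37 °C plus 30 min RT · Signal – Fluo-8 calcium fluorescence, excitation 470-495 nm, emission 515-575 nm · Read-out – % activation versus carbachol response · Control set – carbachol high, DMSO low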
OX1R HTRF confirm: confirmation of human orexin 1 receptor antagonists, HTRF format; shares compounds with OX1R antag-2; OX1R-expressing cells, HTRF antagonist assay; inhibition, % at 6.6 µM; actives 49% (n = 1,800); AID 492964; in the data active means inhibition above about 55%;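 further: CHO cells expressing OX1R stimulated with orexin A at about EC80; 0% = agonist challenge alone and 100% = reference antagonist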
CHO-K1 HTRF cnt: counter-screen for OX1R antagonists: effect in parental CHO-K1 cells; shares compounds with OX1R antag-2; AID 493232; actives 48% (n = 1,800); HTRF counterscreen; inhibition, % at 6.6 µM; in the data active means inhibition above about 17%;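 further: 0% = agonist challenge with vehicle and 100% = vehicle alone without agonist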
* = called active by the depositor. Rows were chosen to be rich in hits. Some 3.2% of all compounds tested hit in one or more screens of this group.

Screening O=C(Cn1c(CO)nc2ccccc21)NC1CCCCCC1 returned GPR7 antag -4, OX1R antag-1 -15, OX1R antag-2 7, TRPML3 agonist 0, CHO parental Ca 0 and TRPN1 ag 0.
`CN(C)/C=C/c1[nH]c(=O)[nH]c(=O)c1[N+](=O)[O-]` gave GPR7 antag 22, OX1R antag-1 -13, OX1R antag-2 19, TRPML3 agonist 0, CHO parental Ca -4 and TRPN1 ag 2.
`O=[N+]([O-])c1ccc2nnn(O)c2c1` gave GPR7 antag -7, OX1R antag-1 -13, OX1R antag-2 91*, TRPML3 agonist 0, CHO parental Ca -8, TRPN1 ag 0, OX1R HTRF confirm 31 and CHO-K1 HTRF cnt 46*.
For C/C(=N\Nc1nnc2c3ccccc3n(C)c2n1)c1ccc(C)o1 the results were GPR7 antag -9, OX1R antag-1 0, OX1R antag-2 93*, TRPML3 agonist 0, CHO parental Ca -13, TRPN1 ag 2, OX1R HTRF confirm 96* and CHO-K1 HTRF cnt 17*.
Screening CCOC(=O)c1ccc(NC(=O)C(=O)NCc2ccco2)cc1 returned GPR7 antag -6, OX1R antag-1 -27, OX1R antag-2 13, TRPML3 agonist 1, CHO parental Ca -19 and TRPN1 ag 1.
O=C(CN1C2CCCC1CC(NC(=O)C1CCCCC1)C2)NCc1ccc(F)cc1 (stereo unspecified) was read as GPR7 antag 3, OX1R antag-1 -26, OX1R antag-2 7, TRPML3 agonist 0, CHO parental Ca -20 and TRPN1 ag 0.
`CCN(CC)c1ccc2cc(C(N)=O)c(=N)oc2c1` gave GPR7 antag -2, OX1R antag-1 -28, OX1R antag-2 71, TRPML3 agonist 1, CHO parental Ca -14 and TRPN1 ag 1.
`O=[N+]([O-])c1ccc2c(c1N1CCCCC1)=NC1(CCCCC1)[N+]=2[O-]` gave GPR7 antag -17, OX1R antag-1 -29, OX1R antag-2 77*, TRPML3 agonist 1, CHO parental Ca -8, TRPN1 ag 1, OX1R HTRF confirm 49 and CHO-K1 HTRF cnt 77*.
O=C(Nc1nnc2n1CCS2)c1ccc(Br)o1 was read as GPR7 antag 1, OX1R antag-1 -2, OX1R antag-2 8 and CHO parental Ca 12.
Screening Cc1ccc(C(=O)Nc2ccc(Br)cc2)cc1S(=O)(=O)Nc1ccccn1 returned GPR7 antag -11, OX1R antag-1 -7, OX1R antag-2 6, TRPML3 agonist 1, CHO parental Ca -8 and TRPN1 ag 1.
O=c1ccnc(Sc2ncccc2[N+](=O)[O-])[nH]1 was read as GPR7 antag -13, OX1R antag-1 -30, OX1R antag-2 92*, TRPML3 agonist 1, CHO parental Ca -1, TRPN1 ag 2, OX1R HTRF confirm 49 and CHO-K1 HTRF cnt 47*.
`CN(CCO)c1cc(NCCCN2CCC(Cc3ccccc3)CC2)c2nonc2c1[N+](=O)[O-]` gave GPR7 antag -10, OX1R antag-1 -19, OX1R antag-2 85*, TRPML3 agonist 0, CHO parental Ca -30, TRPN1 ag -2, OX1R HTRF confirm 63* and CHO-K1 HTRF cnt 47*.
Cc1c(C(=O)Nc2ccc(S(=O)(=O)N(C)C3CCN(C)CC3)cc2)oc2ccccc12 was read as OX1R antag-1 -7, OX1R antag-2 5 and CHO parental Ca -17.
Screening O=S(=O)(/N=C(\c1ccc(Cl)cc1)N1CCOCC1)c1ccccc1 returned GPR7 antag 5, OX1R antag-1 -12, OX1R antag-2 4, TRPML3 agonist 0, CHO parental Ca -11 and TRPN1 ag 0.
Screening CCOC(=O)c1ccc(NC2=CC(=O)C(=O)c3ccccc32)cc1 returned GPR7 antag 4, OX1R antag-1 -30, OX1R antag-2 28, TRPML3 agonist 0, CHO parental Ca -12 and TRPN1 ag 0.
Screening CC(=O)Nc1ccc(/C=C/c2ccc3cccc([N+](=O)[O-])c3n2)cc1 returned GPR7 antag -6, OX1R antag-1 8, OX1R antag-2 87*, TRPML3 agonist 0, CHO parental Ca -15, TRPN1 ag 2, OX1R HTRF confirm 62* and CHO-K1 HTRF cnt 10.
CC(=O)N(/N=C1\Sc2ccccc2C1=O)c1ccc(C)cc1C was read as GPR7 antag 7, OX1R antag-1 -15, OX1R antag-2 56, TRPML3 agonist 1, CHO parental Ca -9 and TRPN1 ag 0.
CCOC(=O)Cn1nnc(-c2ccc([N+](=O)[O-])cc2)n1 was read as GPR7 antag -4, OX1R antag-1 6, OX1R antag-2 96*, TRPML3 agonist 1, CHO parental Ca 11, TRPN1 ag 2, OX1R HTRF confirm 37 and CHO-K1 HTRF cnt 32*.
CCN(CC)C1=NS(=O)(=O)c2cc([N+](=O)[O-])ccc21 was read as GPR7 antag -3, OX1R antag-1 -12, OX1R antag-2 active, TRPML3 agonist 1, CHO parental Ca 1, TRPN1 ag 1, OX1R HTRF confirm 48 and CHO-K1 HTRF cnt 97*.
Screening COc1ccccc1CN1CC(C(=O)NCc2cc(C(C)C)no2)CCC1=O (stereo unspecified) returned GPR7 antag -7, OX1R antag-1 -9, OX1R antag-2 8 and CHO parental Ca 3.
CCOC(=O)c1cc2c(=O)n3ccccc3nc2n(CC2CCCO2)c1=NC(C)=O (stereo unspecified) was read as GPR7 antag 5, OX1R antag-1 -27, OX1R antag-2 108*, TRPML3 agonist 1, CHO parental Ca -17, TRPN1 ag 0, OX1R HTRF confirm 39 and CHO-K1 HTRF cnt 56*.
Screening Cc1oc2c(c1C(=O)O)C(=O)c1ccccc1C2=O returned GPR7 antag -13, OX1R antag-1 0, OX1R antag-2 97*, TRPML3 agonist 0, CHO parental Ca -6, TRPN1 ag -1, OX1R HTRF confirm 72* and CHO-K1 HTRF cnt 86*.
Screening Cn1c(N=NC(=O)c2ccccc2)c(O)c2ccccc21 returned GPR7 antag 1, OX1R antag-1 -15, OX1R antag-2 137*, TRPML3 agonist -1, CHO parental Ca -23, TRPN1 ag -2, OX1R HTRF confirm 98* and CHO-K1 HTRF cnt 52*.
Cc1cc(C)c(O)c(-c2cc(C(=O)NCCc3ccc(S(N)(=O)=O)cc3)[nH]n2)c1 was read as GPR7 antag 19, OX1R antag-1 -18, OX1R antag-2 98*, TRPML3 agonist 0, CHO parental Ca -3, TRPN1 ag -1, OX1R HTRF confirm 19 and CHO-K1 HTRF cnt -1.
CC(=O)Nc1cccc(-c2nc3ccccc3o2)c1 was read as GPR7 antag -7, OX1R antag-1 25, OX1R antag-2 80*, CHO parental Ca -11, OX1R HTRF confirm 66* and CHO-K1 HTRF cnt 1.

Screens as filed in PubChem.
